Screening results from PubChem BioAssay.
The sample as a whole holds a higher share of hits than the screen did.
Calb biofilm kill: clotrimazole potentiators killing C. albicans biofilm, primary screen, 4-compound mixtures. C. albicans biofilm persisters + clotrimazole, fluorescence viability; primary screen in compound mixtures of four per well. inhibition, % at 7.6 µM. 120,000 tested, 0.02% active;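 active means inhibition above 30.3% in the primary screen of four-compound pools, then above 30% when the compound was retested; inconclusive means passed the primary limit but could not be retested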;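 further: compounds exposed to preformed 24 h biofilms for 48 h; 0% = untreated biofilm control and 100% = clotrimazole plus chlorhexidine kill blank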
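Probe or stimulus – Clotrimazole 50 µg/mL co-treatment · System – C. albicans biofilms · Schedule – 24 h biofilm formation, then 48 h compound exposure, 37 °C · Evaluation – percent inhibition of biofilm viability · Technique – 2-h Alamar Blue fluorescence, 535/590 nm excitation/emission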
ROMK mod: ROMK potassium channel modulators, primary screen, cell-based, thallium flux, MLSMR library. Tet-inducible ROMK, thallium flux fluorescence; actives lie on both sides. B-score at 10 µM. 130,000 tested, 2% active. AID 1918, 2009;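 active means signal ratio slope over the read window, or its plate-corrected B-score, at least 3 SD from the plate mean, either direction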;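 further: B-score of the F/F0 ratio slope over 7 to 12 s after thallium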
Target sequence (P48048 whole entry, looked up): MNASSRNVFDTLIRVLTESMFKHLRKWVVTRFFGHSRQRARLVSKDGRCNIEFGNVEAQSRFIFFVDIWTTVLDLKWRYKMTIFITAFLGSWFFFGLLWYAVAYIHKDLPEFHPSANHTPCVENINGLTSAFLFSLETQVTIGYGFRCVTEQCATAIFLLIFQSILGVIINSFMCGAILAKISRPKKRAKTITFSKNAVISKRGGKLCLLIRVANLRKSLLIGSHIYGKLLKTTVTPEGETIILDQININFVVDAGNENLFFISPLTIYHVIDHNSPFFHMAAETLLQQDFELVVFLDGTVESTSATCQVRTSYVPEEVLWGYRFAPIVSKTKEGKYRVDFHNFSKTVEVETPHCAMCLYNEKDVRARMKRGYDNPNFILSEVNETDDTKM
Pf gametocyte: late stage P. falciparum gametocyte viability inhibitors, primary screen, ATP luminescence, HTS; P. falciparum stage V gametocytes, 24 h; inhibition, % at 10.9 µM; 150,000 tested, 0.065% active; AID 743093, 2013;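 active means inhibition above the mean plus 3 SD of compounds within the control limits, set per campaign, cut at about 38% in these data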;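 further: 0% = DMSO wells and 100% = medium only without gametocytes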
ROMK hit retest: ROMK channel modulator hit retest, confirmation, cell-based, thallium flux, duplicate, resupplied hits; shares compounds with ROMK mod; fluorescence ratio; stronger effect = lower value; normalized thallium flux (F/F0 slope) at 10 µM; 3,000 tested, 54% active; AID 1917, 2009;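 active means Flux at 10 µM at least 3 SD below or above vehicle control mean in one or both replicates; inconclusive means no clear call, values can overlap the other calls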
Active calls of the source: *; u = inconclusive; x = no result shown.

SMILES	Calb biofilm kill	ROMK mod	Pf gametocyte	ROMK hit retest
CC(C)NC(=O)C1(O)c2ccccc2NC(=O)N1c1ccc(Cl)c(Cl)c1 (centres undefined)	x	x	-6.5	u
CCOC(=O)c1c(C)oc2ccc(NS(=O)(=O)c3ccc4c5c(cccc35)C(=O)N4)cc12	x	-2.96*	9.5	0.0838
COC(=O)c1ccc2nc(C)c(C)nc2c1	x	x	-0.5	x
CC(C)CC1(C)N=C(c2ccccc2)C(=S)N1 (centres undefined)	18.6	-3.18*	-5.6	0.0566*
COc1ccccc1N(C(=O)c1snc(C(N)=O)c1N)C(C(=O)NCCC(C)C)c1ccco1 (centres undefined)	x	-1.11	17.2	x
Cn1cnc2cc(NC(=O)c3ccc(Cl)cc3)ccc21	x	x	x	0.0819
O=c1c2ccccc2nc(-c2ccc(Cl)c(Cl)c2)n1O	x	1.71	11.3	x
COc1ccc(CCNC(=O)C2CCN(S(=O)(=O)c3ccc(C)cc3)CC2)cc1	x	x	11.3	x
O=c1c2ccccc2nc(/C=C/c2ccc([N+](=O)[O-])cc2)n1CCCO	8.9	-0.877	x	x
Cc1[nH]nc(SCC(=O)NCCc2ccccc2)c1[N+](=O)[O-]	21.0	x	6.8	x
Cc1ccc(C)c(OC(=O)CN2C(=O)c3ccccc3C2=O)c1	x	x	-13.3	x
OC(C#CCCN1CCCCC1)(c1ccccc1)c1ccccc1	14.7	x	-33.4	x
Cc1ccc(CNC(=O)CSCc2ccc(F)cc2)cc1	14.4	-1.13	8.1	x
COC(=O)/C=C1\SC(=NC(=O)c2ccc(C)cc2)NC1=O	7.9	-4.14*	x	0.0454*
CN(C(=O)COC(=O)c1cc(S(=O)(=O)N2CCOCC2)c(Cl)cc1Cl)C1CCS(=O)(=O)C1 (centres undefined)	-4.7	0.667	1.8	x
CCOC(=O)N1CCN(C(=O)COc2ccc(Cl)c(C)c2)CC1	6.7	-3.62*	-9.8	0.0584*
Cc1ccc(/C([O-])=C(/C(=S)NCc2ccco2)[n+]2ccccc2)cc1	x	0.139	x	x
O=C(c1cc(Sc2ccc(Cl)cc2)nc2ccccc12)N1CCN(c2ccccn2)CC1	12.8	0.0599	5.9	x
OC(C#CCCN1CCCCC1)(c1ccccc1)C1CCCCC1 (centres undefined)	23.7	x	-35.4	0.0625*
O=C1CC(=O)C(n2cncn2)C(c2c(F)cccc2Cl)C1 (centres undefined)	x	x	-0.9	x
COc1ccc(N(CC(=O)N2CCN(Cc3ccccc3)CC2)S(C)(=O)=O)cc1OC	x	x	10.7	x
C/C(=N\NC(=O)CSCc1ccccc1Cl)c1cc(O)ccc1O	8.1	-0.303	-39.9	x
COc1cc(/C=N\n2cnnc2)ccc1OCC(=O)Nc1ccc(C)cc1	x	x	x	0.0761
COc1c(C)cc(C(=O)C2CCCN(C(=O)c3cccc(F)c3)C2)cc1C (centres undefined)	11.2	0.152	-5.6	x
CCC1=NN2C(=N)/C(=C/c3c(C)nn(-c4ccccc4)c3Cl)C(=O)N=C2S1	12.0	-3.09*	x	0.0467*
SMILES	Calb biofilm kill	ROMK mod	Pf gametocyte	ROMK hit retest
CCOC(=O)c1cnc2ccc(OC)cc2c1NCCc1ccc(OC)c(OC)c1	14.3	-4.12*	x	0.0552*
CC(C)(C)S(=O)(=O)c1cnc(-c2ccc(Cl)cc2)nc1N	26.6	x	9.7	x
CCCn1c(=O)c(Cc2ccccc2)c(O)c2ccccc21	x	x	-17.6	x
CCOc1ccccc1N(C(=O)c1snc(C(N)=O)c1N)C(C(=O)NCCC(C)C)c1ccco1 (centres undefined)	x	-4.48*	x	0.0743
Cc1ccc(SCCC(=O)OCC(=O)Nc2ccc(S(N)(=O)=O)cc2)cc1	14.1	x	-1.4	x
CCCC(=O)N1CCN(c2ccc(NC(=O)c3cccs3)cc2)CC1	9.5	2.72*	0.8	0.0864
CC(=O)c1cc(-c2ccccc2)n(CC(=O)N2CCCCC2)c1C	x	2.97*	x	0.0753
O=C1CCCN1CC(O)CS(=O)(=O)Cc1ccc(Cl)cc1 (centres undefined)	x	x	6.0	x
CCC(C(=O)Nc1nccs1)(C(F)(F)F)C(F)(F)F	x	-0.0508	x	u
O=C(Nc1cccc(-c2cn3cccnc3n2)c1)c1ccc(Br)o1	x	x	-13.1	u
CS(=O)c1ccccc1-c1nc(-c2ccc([N+](=O)[O-])cc2)no1 (centres undefined)	x	x	-2.7	x
CCOC(=O)c1cc(-c2ccccc2)n(CC(=O)Nc2ccc(OC)c(OC)c2)c1C	11.5	-0.619	x	x
CN1C(=O)/C(=N\OC(=O)c2ccccc2Cl)c2ccccc21	11.8	-3.3	-23.2	x
COc1cc(Cl)c(C)cc1NC(=O)c1cccc(OC)c1OC	11.5	0.0894	12.5	x
CCOC(=O)CSc1ccc2ccccc2n1	6.9	-0.15	13.1	x
CC(C)(C)c1nnc(NC(=O)c2cccnc2)s1	20.4	-1.25	-4.6	x
O=[N+]([O-])c1cccc(/C=C/c2nc3ccc([N+](=O)[O-])cc3[nH]2)c1	x	-5.21*	10.2	0.0419*
COc1cc(NC(C)CCCN)c2ncccc2c1Oc1ccccc1 (centres undefined)	16.4	-3.65*	8.4	0.0646*
COC(=O)c1[nH]c2ccc(Cl)cc2c1NC(=O)C1CC1	x	x	4.9	0.0766
Cc1ccc(-c2nn(CC(=O)N3CCOCC3)c(=O)c3ccccc23)cc1S(=O)(=O)N(C)C	14.5	x	10.5	x
O=C(Nc1cccc(-c2nnc(-c3ccccc3)o2)c1)c1ccc(Br)o1	x	-1.23	-12.2	0.0651*
CCOC(=O)C1(CCCc2ccccc2)CCN(Cc2cn(CC)nc2C)CC1	14.5	-2.08	x	x
COC(=O)[C@]1(C)CCC[C@@]2(C)C3CC[C@@]4(C)C[C@]3(CCC21)CC(=O)N4Cc1ccc(OC)cc1 (some centres undefined)	x	x	-12.0	x
CC(=O)Nc1ccc(S(=O)(=O)N2CCN(Cc3cccs3)CC2)cc1	1.0	-0.858	9.7	x
C=CCN(c1ccccc1Cl)S(=O)(=O)c1cccc(C(=O)NCCc2ccc(OC)cc2)c1	16.5	-0.232	x	x
SMILES	Calb biofilm kill	ROMK mod	Pf gametocyte	ROMK hit retest
CCc1ccc(-n2c(SCC(=O)Nc3cccc(S(=O)(=O)NC4=NCCCCC4)c3)nc3ccccc3c2=O)cc1	-0.2	-2.68*	8.7	u
Cc1ccnc(NC(c2cccnc2)c2ccc3cccnc3c2O)c1 (centres undefined)	17.7	-0.948	-2.9	x
Cc1nc2cc(C(=O)NCc3cccnc3)ccc2n1-c1ccc(F)cc1F	9.0	-2.16	x	x
COc1cc(C(C[N+](=O)[O-])c2c(-c3ccccc3)cc3ccccn23)cc(OC)c1OC (centres undefined)	x	-1.36	16.9	x
O=C(NCCCOc1cccc(CN2CCCCC2)c1)c1ccc(Cl)c(Cl)c1	8.9	-3.47*	4.3	0.0568*
COc1ccccc1CNC(=O)CN(C)S(=O)(=O)c1cccc2cccnc12	26.1	-1.53	-7.8	x
COc1cc(CNc2ccc(N3CCN(C(C)=O)CC3)cc2)ccc1OCc1ccc(F)cc1	16.6	0.41	-35.2	x
Fc1ccccc1CSc1ncn[nH]1	14.6	0.438	x	x
O=C(/C=C\c1ccco1)Oc1cccc2cccnc12	-3.5	-21.9*	-10.1	0.0857
O=c1oc(CCCO)cc2ccc(/C=C/c3cccc([N+](=O)[O-])c3)cc12	x	x	-14.0	x
CCOC(=O)COc1cccc2c(=O)n(CC(=O)NCCc3ccc(OC)c(OC)c3)ccc12	9.8	0.694	x	x
